Drawing on ChEMBL document CHEMBL1146728, “Statin-derived 1,3-oxazinan-2-ones as submicromolar inhibitors of LFA-1/ICAM-1 interaction: stabilization of the metabolically labile vanillyl side chain” (Bioorg Med Chem Lett, 2004), this text covers microsomal CLint, Inhibition and IC50 for 15 molecules.

Data set [1] in a line: Intrinsic clearance in rat liver microsomes was determined. Particulars: read-out: Clearance. Format: ADME, Microsome. Summed up:
(§1)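 Pooled liver microsomes at 0.15 mg/mL protein, compound at 1 µM, in 100 mM phosphate buffer pH 7.4 with 5 mM MgCl2, 1 mM EDTA, 0.35 mg/mL albumin and alamethicin, at 37°C. Started with final 4 mM UDPGA plus 1 mM NADPH and stopped at 5 and 20 min with ACN containing 0.02% FA. Single incubations, clearance in µL/min/mg.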

For data set [2], the system named is Mus musculus. The data set is described as follows: Anti-inflammatory activity against murine model of allergic contact dermatitis (mACD) after single oral administration (1 mg/kg) (in vivo). Format: functional. Put shortly:
(§2)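 Oxazolone-sensitized mice, eight per group, challenged with 10 µL of 2.0% oxazolone on the inner surface of the right ear; unchallenged left ear served as control. Single oral dose of compound given 2 h after challenge. Ear weight difference at 24 h used as swelling measure. Result is % inhibition versus vehicle controls, mean ± SEM, ANOVA/Dunnett or H/U-test.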

In data set [3] the target is T1, Intercellular adhesion molecule (ICAM-1), Integrin alpha-L/beta-2 (Homo sapiens, UniProt P05107+P20701). The data set is described as follows: In vitro inhibition of recombinant ICAM-1 binding to purified immobilized LFA-1 using cell-free assay. In kind it is functional.
T1 sequence (P20701 whole entry): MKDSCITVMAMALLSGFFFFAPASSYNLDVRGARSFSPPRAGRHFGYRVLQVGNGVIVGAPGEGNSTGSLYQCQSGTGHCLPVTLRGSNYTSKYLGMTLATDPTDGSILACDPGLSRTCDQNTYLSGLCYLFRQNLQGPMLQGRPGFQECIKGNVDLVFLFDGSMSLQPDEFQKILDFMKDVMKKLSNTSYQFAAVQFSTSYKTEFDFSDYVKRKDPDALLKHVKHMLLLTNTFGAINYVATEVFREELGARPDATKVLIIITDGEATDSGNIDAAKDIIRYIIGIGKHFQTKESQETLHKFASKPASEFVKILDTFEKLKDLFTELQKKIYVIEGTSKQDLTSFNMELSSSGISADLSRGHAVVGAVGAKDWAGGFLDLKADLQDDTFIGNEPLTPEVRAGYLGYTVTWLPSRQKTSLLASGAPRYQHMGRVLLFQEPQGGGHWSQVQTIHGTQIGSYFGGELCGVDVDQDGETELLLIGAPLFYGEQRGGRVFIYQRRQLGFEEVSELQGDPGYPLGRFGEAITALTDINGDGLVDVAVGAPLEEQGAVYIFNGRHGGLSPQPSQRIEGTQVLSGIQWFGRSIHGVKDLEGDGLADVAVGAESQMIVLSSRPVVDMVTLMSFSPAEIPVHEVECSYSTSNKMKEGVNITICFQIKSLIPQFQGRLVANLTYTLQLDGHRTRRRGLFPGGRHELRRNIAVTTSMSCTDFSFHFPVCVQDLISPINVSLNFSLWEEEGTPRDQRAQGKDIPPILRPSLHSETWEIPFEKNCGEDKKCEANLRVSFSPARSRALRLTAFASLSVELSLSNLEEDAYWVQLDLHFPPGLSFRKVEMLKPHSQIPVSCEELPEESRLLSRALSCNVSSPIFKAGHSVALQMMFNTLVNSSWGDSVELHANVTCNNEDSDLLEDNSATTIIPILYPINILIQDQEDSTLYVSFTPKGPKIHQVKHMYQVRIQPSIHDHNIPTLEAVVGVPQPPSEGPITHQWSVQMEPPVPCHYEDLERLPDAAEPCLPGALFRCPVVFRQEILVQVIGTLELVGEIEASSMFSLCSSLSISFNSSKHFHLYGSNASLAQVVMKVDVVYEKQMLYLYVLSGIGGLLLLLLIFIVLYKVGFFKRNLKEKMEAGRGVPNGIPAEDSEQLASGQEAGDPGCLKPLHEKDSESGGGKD
T1 sequence (P05362 whole entry, further chain): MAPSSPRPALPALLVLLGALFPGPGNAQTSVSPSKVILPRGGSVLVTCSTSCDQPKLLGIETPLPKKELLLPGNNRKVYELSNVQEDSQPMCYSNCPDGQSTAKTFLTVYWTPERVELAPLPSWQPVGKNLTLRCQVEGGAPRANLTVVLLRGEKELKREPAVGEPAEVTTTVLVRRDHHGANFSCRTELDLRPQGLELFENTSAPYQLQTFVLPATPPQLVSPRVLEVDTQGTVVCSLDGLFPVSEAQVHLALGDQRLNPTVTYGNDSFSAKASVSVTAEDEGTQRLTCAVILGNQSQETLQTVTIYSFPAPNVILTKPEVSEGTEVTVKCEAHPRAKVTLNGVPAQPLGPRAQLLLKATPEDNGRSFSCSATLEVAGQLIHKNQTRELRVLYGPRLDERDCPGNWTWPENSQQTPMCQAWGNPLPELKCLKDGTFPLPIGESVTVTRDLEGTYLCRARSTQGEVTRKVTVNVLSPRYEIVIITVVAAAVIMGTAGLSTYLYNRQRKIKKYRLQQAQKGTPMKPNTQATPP
T1 sequence (P05107 whole entry): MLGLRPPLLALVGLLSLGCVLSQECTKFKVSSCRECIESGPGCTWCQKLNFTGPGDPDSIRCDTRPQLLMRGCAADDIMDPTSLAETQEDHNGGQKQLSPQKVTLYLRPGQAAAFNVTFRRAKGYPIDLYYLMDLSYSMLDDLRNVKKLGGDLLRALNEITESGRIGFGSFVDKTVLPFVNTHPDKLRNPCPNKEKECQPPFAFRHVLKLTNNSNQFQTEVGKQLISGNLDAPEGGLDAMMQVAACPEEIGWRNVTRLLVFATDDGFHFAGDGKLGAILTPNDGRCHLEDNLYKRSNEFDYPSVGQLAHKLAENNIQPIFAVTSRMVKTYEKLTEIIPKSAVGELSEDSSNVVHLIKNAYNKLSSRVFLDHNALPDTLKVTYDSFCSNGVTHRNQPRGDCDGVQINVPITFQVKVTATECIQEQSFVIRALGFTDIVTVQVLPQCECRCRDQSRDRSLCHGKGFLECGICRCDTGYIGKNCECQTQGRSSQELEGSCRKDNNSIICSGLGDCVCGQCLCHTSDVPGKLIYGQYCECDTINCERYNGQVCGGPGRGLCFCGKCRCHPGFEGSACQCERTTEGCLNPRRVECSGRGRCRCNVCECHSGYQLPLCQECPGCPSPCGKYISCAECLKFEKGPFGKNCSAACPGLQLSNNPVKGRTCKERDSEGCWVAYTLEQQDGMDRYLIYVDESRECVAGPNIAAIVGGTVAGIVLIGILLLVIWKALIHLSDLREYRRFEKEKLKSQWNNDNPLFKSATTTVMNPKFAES
The test system of data set [4] is Mus musculus. The data set is described as follows: Anti-inflammatory activity against murine model of allergic contact dermatitis (mACD) after single oral administration (0.1 mg/kg) (in vivo). In kind it is functional. Put shortly: as §2
The target of data set [5] is T1, Intercellular adhesion molecule (ICAM-1), Integrin alpha-L/beta-2. The data set is described as follows: Inhibition of HUT78 cell adhesion to immobilized ICAM-1 protein. Format: functional, cell-based.
Data set [6] in a line: Intrinsic clearance in human liver microsomes was determined. Format: ADME, Microsome. The conditions noted are these: read-out: Clearance. Put shortly:
as §1

A value given as a limit tells only on which side of the number the result lay.

As for `CC[C@H](C)C(=O)O[C@H]1C[C@@H](C)C=C2C=C[C@H](C)[C@H](CC[C@@H]3C[C@H](CC(=O)NC)N(Cc4ccc5c(c4)OCO5)C(=O)O3)[C@H]21`, the results for the microsomal CLint in data set [1] and in data set [6] were 100 µL/min/mg and 383 µL/min/mg, respectively. Besides, the Inhibition (in general, the change of the read-out against control, counted positive when it falls) in the data set on Mus musculus [2] amounted to 29%; in the data set with Mus musculus [4] it was 28%. For the same molecule, the half-inhibitory concentration (IC50) (as a rule, the point on the concentration scale where inhibition reaches its midpoint) in data set [3] came to 0.17 µM; in data set [5], 6.42 µM.
Turning to `CC[C@H](C)C(=O)O[C@H]1C[C@@H](C)C=C2C=C[C@H](C)[C@H](CC[C@@H]3C[C@H](CC(=O)OC)N(Cc4ccc5c(c4)OC(F)(F)O5)C(=O)O3)[C@H]21`, in the data set with Mus musculus [2], the Inhibition is given as -3%. In addition, the IC50 in data set [3] and in data set [5] was above 30 µM throughout.
Consider `CC[C@H](C)C(=O)O[C@H]1C[C@@H](C)C=C2C=C[C@H](C)[C@H](CC[C@@H]3C[C@H](CC(=O)OC)N(Cc4ccc(O)c(OC)c4)C(=O)O3)[C@H]21`, for which the Inhibition with Mus musculus [2] is 46%; in the data set with Mus musculus [4], 16%. Further, the IC50 in data set [3] came out at 0.05 µM; in data set [5] it was 0.12 µM.
The matching figures for `CC[C@H](C)C(=O)O[C@H]1C[C@@H](C)C=C2C=C[C@H](C)[C@H](CC[C@@H]3C[C@H](CC(=O)OC)N(Cc4ccc5c(c4)OCO5)C(=O)O3)[C@H]21`: 42%, 32%, 1 µM and 2.59 µM.
Consider `CC[C@H](C)C(=O)O[C@H]1C[C@@H](C)C=C2C=C[C@H](C)[C@H](CC[C@@H]3C[C@H](CC(=O)NC)N(Cc4cccc(OC)c4)C(=O)O3)[C@H]21`, for which the microsomal CLint stood at 123 µL/min/mg in data set [1] and 55 µL/min/mg in data set [6]. Also, in the data set on Mus musculus [2], the Inhibition was found to be 21%. In addition, the 50% inhibitory concentration (IC50) is 0.27 µM in data set [3] and 6.5 µM in data set [5].
For `CC[C@H](C)C(=O)O[C@H]1C[C@@H](C)C=C2C=C[C@H](C)[C@H](CC[C@@H]3C[C@H](CC(=O)NC)N(Cc4ccc(C(C)(C)O)cc4)C(=O)O3)[C@H]21`, the microsomal CLint in data set [1] and in data set [6] was above 500 µL/min/mg throughout. Besides, the Inhibition is listed as 26% in the data set on Mus musculus [2] and 9% in the data set on Mus musculus [4]. In addition, the IC50 in data set [3] amounted to 1.5 µM.
With `CC[C@H](C)C(=O)O[C@H]1C[C@@H](C)C=C2C=C[C@H](C)[C@H](CC[C@@H]3C[C@H](CC(=O)NC)N(Cc4ccc(C(=O)NC)cc4)C(=O)O3)[C@H]21`, the microsomal CLint in data set [1] and in data set [6] was above 500 µL/min/mg each time. Further, the figures for the Inhibition in the data set on Mus musculus [2] and in the data set with Mus musculus [4] were 26% and 32%, respectively. The results for the IC50 in data set [3] and in data set [5] were 0.62 µM and above 30 µM, respectively.
With `CC[C@H](C)C(=O)O[C@H]1C[C@@H](C)C=C2C=C[C@H](C)[C@H](CC[C@@H]3C[C@H](CC(=O)OC)N(Cc4cccc(OC)c4)C(=O)O3)[C@H]21`, in the data set on Mus musculus [2], the Inhibition is given as 23%. The half-maximal inhibitory concentration (IC50) in data set [3] was 0.68 µM; in data set [5], 4.5 µM.
Take `CC[C@H](C)C(=O)O[C@H]1C[C@@H](C)C=C2C=C[C@H](C)[C@H](CC[C@@H]3C[C@H](CC(=O)OC)N(CCc4ccc(O)c(OC)c4)C(=O)O3)[C@H]21`: the Inhibition in the data set on Mus musculus [2] was determined as 30%; in the data set on Mus musculus [4], 9%. Moreover, the values for the half-inhibitory concentration (IC50) in data set [3] and in data set [5] were 0.64 µM and 20.5 µM, respectively.
For `CC[C@H](C)C(=O)O[C@H]1C[C@@H](C)C=C2C=C[C@H](C)[C@H](CC[C@@H]3C[C@H](CC(=O)OC)N(Cc4ccc(C(C)(C)O)cc4)C(=O)O3)[C@H]21`, the figures for the Inhibition with Mus musculus [2] and with Mus musculus [4] were 33% and 12%, respectively. The half-inhibitory concentration (IC50) stood at 3 µM in data set [3] and 7.69 µM in data set [5].
Turning to `CC[C@H](C)C(=O)O[C@H]1C[C@@H](C)C=C2C=C[C@H](C)[C@H](CC[C@@H]3C[C@H](CC(=O)NC)N(CCc4ccc(O)c(OC)c4)C(=O)O3)[C@H]21`, the microsomal CLint in data set [1] and in data set [6] was above 500 µL/min/mg throughout. The values for the Inhibition in the data set with Mus musculus [2] and with Mus musculus [4] were 43% and 29%, respectively. Also, the IC50 was found to be 0.8 µM in data set [3] and 9.5 µM in data set [5].
Regarding `CC[C@H](C)C(=O)O[C@H]1C[C@@H](C)C=C2C=C[C@H](C)[C@H](CC[C@@H]3C[C@H](CC(=O)OC)N(Cc4ccc(C(=O)NC)cc4)C(=O)O3)[C@H]21`, the Inhibition with Mus musculus [2] stood at 8%. In addition, the IC50 in data set [3] is 1.3 µM; in data set [5], above 30 µM.
In the case of `CC[C@H](C)C(=O)O[C@H]1C[C@@H](C)C=C2C=C[C@H](C)[C@H](CC[C@@H]3C[C@H](CC(=O)NC)N(Cc4ccc5c(c4)OC(F)(F)O5)C(=O)O3)[C@H]21`, the microsomal CLint in data set [1] is 207 µL/min/mg; in data set [6], above 500 µL/min/mg. In addition, the Inhibition in the data set with Mus musculus [2] is given as 19%. Moreover, the IC50 in data set [3] was 1.15 µM; in data set [5] it was 5.59 µM.
For `CC[C@H](C)C(=O)O[C@H]1C[C@@H](C)C=C2C=C[C@H](C)[C@H](CC[C@@H]3C[C@H](CC(=O)NC)N(Cc4ccc(C(=O)O)cc4)C(=O)O3)[C@H]21`, in that order: 214 µL/min/mg, 205 µL/min/mg, 21%, 0.87 µM and above 30 µM.
For the molecule `CC[C@H](C)C(=O)O[C@H]1C[C@@H](C)C=C2C=C[C@H](C)[C@H](CC[C@@H]3C[C@H](CC(=O)NC)N(Cc4ccc(O)c(OC)c4)C(=O)O3)[C@H]21`, the microsomal CLint in data set [1] and in data set [6] was above 500 µL/min/mg in each case. Also, the Inhibition in the data set with Mus musculus [2] is recorded as 47%; with Mus musculus [4], 39%. The results for the IC50 in data set [3] and in data set [5] were 0.05 µM and 0.25 µM, respectively.
